# Screening data as filed in PubChem BioAssay.
# KCNQ1 act: potentiates or activates the human KCNQ1 potassium channel; CHO-K1 KCNQ1, thallium flux FluxOR fluorescence; stronger effect = higher value; B-score at 10 µM; 0.35% of 310,000 active;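 active = fluorescence ratio B-score, a plate-corrected score, at least three library SD, with initial intensity B-score within 5 SD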
# Target sequence (P51787 whole entry, looked up): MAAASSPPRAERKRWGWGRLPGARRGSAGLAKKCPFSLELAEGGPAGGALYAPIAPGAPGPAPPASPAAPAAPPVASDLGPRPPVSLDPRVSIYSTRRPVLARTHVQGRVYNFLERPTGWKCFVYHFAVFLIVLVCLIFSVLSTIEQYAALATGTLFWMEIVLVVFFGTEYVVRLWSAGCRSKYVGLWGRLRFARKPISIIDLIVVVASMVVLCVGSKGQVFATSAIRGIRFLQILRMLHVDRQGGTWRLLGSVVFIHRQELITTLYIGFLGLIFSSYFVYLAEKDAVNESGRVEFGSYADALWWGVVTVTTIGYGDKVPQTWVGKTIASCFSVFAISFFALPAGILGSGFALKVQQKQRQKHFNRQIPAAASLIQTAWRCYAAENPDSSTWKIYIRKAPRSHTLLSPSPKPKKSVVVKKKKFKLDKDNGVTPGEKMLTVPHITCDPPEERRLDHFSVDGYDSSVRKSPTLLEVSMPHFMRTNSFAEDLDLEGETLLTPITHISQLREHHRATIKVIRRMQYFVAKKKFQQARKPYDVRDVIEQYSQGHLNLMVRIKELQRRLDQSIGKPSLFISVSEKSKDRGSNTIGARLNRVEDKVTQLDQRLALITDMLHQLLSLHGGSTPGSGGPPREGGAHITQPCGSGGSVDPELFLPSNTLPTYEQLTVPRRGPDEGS
#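 Material: CHO-K1 cells stably expressing KCNQ1. Medium: assay buffer for compound exposure, DMSO matched across wells. Reagent: K+/Tl+ depolarizing stimulus. Compound dosing: single-concentration screen. Times: 37 °C overnight plating, 90-min dark dye load, 20-min compound pretreatment. Technique: FluxOR Tl+ flux fluorescence.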
# KCNK3 inh: human KCNK3 channel inhibition, primary screen | 0.84% of 340,000 active | O14649 | B-score at 10 µM | CHO-KCNK3 thallium flux, FluxOR fluorescence; stronger effect = lower value;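 active = B-score under library mean minus 4 SD, starting fluorescence ratio at most library mean plus 5 SD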;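 also: more negative B-score means stronger inhibition of thallium flux through KCNK3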
# KCNK9 inh: inhibitors of human KCNK9 two-pore domain potassium channel. Q9NPC2. HEK293 KCNK9, FluxOR thallium flux fluorescence; stronger effect = lower value. AID 488922. B-score at 10 µM. 1.2% of 310,000 active;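 active = ratio B-score over 3 SD below the library mean, with starting fluorescence within 5 SD of its mean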;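 also: negative B-score means less thallium flux so channel inhibition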
# hERG rescue: compounds protecting human hERG from proarrhythmic drug block. Q12809. CHO-hERG, FluxOR thallium flux, dofetilide IC70 present. activation (rescue from dofetilide block), less the hit threshold, % at 10 µM. 0.51% of 310,000 active. AID 1511;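 active = activation above the mean of controls blocked by dofetilide plus 5 SD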;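 also: thallium influx through hERG after potassium depolarization seen as dye fluorescence rise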
# KCNQ1 inh: inhibitors of human KCNQ1 potassium channel; P51787; CHO-K1 KCNQ1, FluxOR thallium flux fluorescence; stronger effect = higher value; B-score at 10 µM; 1.3% of 310,000 active;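 active = compounds whose thallium flux B-score, printed positive for inhibition, exceeds three library SD while starting fluorescence stays within three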;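 also: channel opened by potassium depolarization with thallium stimulus after 20 min compound exposure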
# Kir21 inh: inhibitors of mouse Kir2.1 inward-rectifier potassium channel; B-score at 10 µM; HEK293-Kir2.1, FluxOR thallium flux fluorescence; stronger effect = lower value; P35561; 0.85% of 310,000 active;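 active = fluorescence ratio B-score at or below minus 3 SD of library scores, with starting-brightness B-score within 2 SD, cut at about -4.2 in these data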;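 also: channel flux triggered by added potassium and thallium sulfate stimulus; B-score of peak minus minimum fluorescence over baseline after thallium stimulus; more negative B-score means stronger Kir2.1 block with less thallium influx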
# KCNK9 inh conf: human KCNK9 inhibitor confirmation | HEK293 KCNK9 cells, FluxOR thallium flux fluorescence | shares compounds with KCNK9 inh | 43% of 4,900 active | inhibition, % at 10 µM;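 active = thallium signal inhibited by more than 5 SD of the compound-free buffer control wells, on both duplicate plates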;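 also: 0% = assay buffer control wells without compound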
# Kir2-1 spec: selectivity of KCNK9 modulators against mouse Kir2.1; 4% of 4,900 active; Kir2.1 cells, FluxOR thallium flux fluorescence; inhibition, % at 10 µM; shares compounds with KCNK9 inh;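 active = thallium signal drop more than 5 SD beyond the mean of the no-compound control wells, seen in both duplicate plates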;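 also: signal is fluorescence rise after thallium addition divided by baseline fluorescence; plate controls were assay buffer only for no effect and full block by chlorpromazine control for full effect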
# HEK293 Tl ctr: second check of KCNK9 modulator effects in non-induced HEK293 cells | shares compounds with KCNK9 inh | FluxOR thallium flux | inhibition, % at 10 µM | 40% of 4,900 active | AID 492997;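 active = thallium signal drop beyond 5 SD of the untreated control mean, on both duplicate plates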;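 also: plate controls were buffer only IC0 wells for no effect and SID17386958 at its maximal inhibitory level for full effect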
# An asterisk follows results filed as active; i = inactive; x = no result given; ! = not confirmed by another sample. In the library only some 3.7% were active in any assay of this set; here they are far more common.
SMILES,KCNQ1 act,KCNK3 inh,KCNK9 inh,hERG rescue,KCNQ1 inh,Kir21 inh,KCNK9 inh conf,Kir2-1 spec,HEK293 Tl ctr
COc1ccc(Cl)cc1Nc1nc(-c2sc(NC(=O)c3ccco3)nc2C)cs1,i,i,-11*,-36,i,-0.61,i,i,i
O=C(N/N=C/c1cccnc1)c1ccccc1OCc1cccc(Br)c1,i,i,i,-11,i,0.15,x,x,x
CCCCN1CC[C@H]2C=CC[C@@H](C(=O)Nc3ccc(Cl)cc3Cl)[C@H]2C1=O,i,i,i,-11,i,0.38,i,i,i
N#CC(c1ccccc1)c1ccc(C(=O)c2ccc(F)cc2)cc1 (centres undefined),i,i,-9.8*,-7,i,-0.21,54%*,i,36%*
Cc1cc(C(=O)NCC(=O)OC(C(=O)Nc2cc(C(F)(F)F)ccc2Cl)c2ccccc2)ccc1[N+](=O)[O-] (centres undefined),i,-9.5*,-20*,-6,i,0.54,62%*,i,32%*
CC1Cc2ccccc2N1C(=O)CO/N=C/c1ccc(OC(F)F)cc1 (centres undefined),i,i,i,-7,i,-0.33,i,i,i
CCCCN(C)CCN1C(=O)C2C(C(=O)Nc3ccc(C)cc3)C3C=CC2(O3)C1C(=O)NC1CCCCC1 (centres undefined),i,i,i,-4,i,-1.2,x,x,x
O=C(CNC(c1ccccc1)c1ccccc1)Nc1ccccc1-c1ccccc1,i,i,-12*,-14,i,-2.1,26%*,i,42%*
Cc1cc(/C=N/NC(=O)c2c(Br)cnn2C)c(C)n1-c1cccc(Br)c1,i,i,-12*,-5,i,-1.5,54%*,i,29%*
Cc1ccc(CNC(=O)NCc2ccccc2)cc1,i,i,i,-5,i,0.54,x,x,x
Clc1ccc(-c2nc3ccccc3nc2-c2ccccc2)cc1,i,i,i,-3,i,1,x,x,x
CN(C)CCn1c(=O)n(-c2cccc(Cl)c2)c(=O)c2c3c(sc21)CCCCC3,i,i,i,-12,i,-1.5,i,i,i
Cc1ccc(-c2csc3ncnc(SCc4ccc(C(=O)O)cc4)c23)cc1,33*,i,i,15*,i,3,i,i,i
Cc1onc(-c2c(F)cccc2Cl)c1C(=O)Nc1nnc(-c2ccccc2)s1,i,i,i,-6,i,0,x,x,x
CN(C)Cc1ccccc1Sc1ccccc1Br,i,i,i,-4,i,-0.4,x,x,x
Cc1c(C(=O)N2CCC(C)CC2)sc2ncnc(N3CCN(c4ccccc4)CC3)c12,i,i,i,-19,i,-0.03,i,i,i
Cc1c(C(=O)Nc2ccc(Cl)cc2)c2ccccn2c1C(=O)c1ccc(F)cc1,i,i,i,-7,i,-3,x,x,x
COc1ccccc1-c1nc(C#N)c(N2CCCCCC2)o1,i,i,i,-12,i,-1.4,x,x,x
O=C1COc2ccc(C(=O)COC(=O)COc3ccccc3[N+](=O)[O-])cc2N1,i,i,i,-7,i,-3.9,x,x,x
O=C(CN1CCN(S(=O)(=O)c2cccs2)CC1)N1CCCCC1,x,i,x,x,x,x,x,x,x
Cc1ccc(OCCCCN2CCc3ccccc3C2)c(C)c1,i,i,i,-11,i,-0.31,x,x,x
Cc1ccc(SCC(=O)NCCSCc2ccccc2)cc1,i,i,i,-10,i,-1.8,i,i,i
CCCCCCCCCCOC(=O)Cn1c(COc2ccccc2)[n+](C)c2ccccc21,i,i,-15*,-23,8*,-13*,72%*,75%*,34%*
O=C(CN1CCc2ccccc2C1)Nc1ccccc1C(F)(F)F,i,i,i,-10,i,0.65,x,x,x
CCOC(=O)C(Oc1ccc2c(-c3ccc(OC)cc3)cc(=O)oc2c1C)c1ccccc1 (centres undefined),i,i,-11*,-5,i,1.4,50%*,i,32%*
SMILES,KCNQ1 act,KCNK3 inh,KCNK9 inh,hERG rescue,KCNQ1 inh,Kir21 inh,KCNK9 inh conf,Kir2-1 spec,HEK293 Tl ctr
CCOC(=O)C1=C(C)N=C2SC(C)C(=O)N2C1c1cccc(F)c1 (centres undefined),i,i,-17*,-14,6*,-0.02,64%*,i,60%*
Cc1ccc(-c2nc3ncccc3o2)cc1NC(=O)COc1ccccc1,i,i,i,-3,i,0.37,x,x,x
CC1CCN(C(=O)CNC(=O)CNC(=O)Cc2ccccc2)CC1,i,i,i,-8,i,2.9,x,x,x
C[C@H](N)c1nnc(SCc2c(Cl)cccc2Cl)o1,i,i,i,-19,i,0.35,x,x,x
O=C(Nc1ccc(F)cc1)Nc1ccccc1NS(=O)(=O)c1cccs1,i,i,i,-11,i,-0.1,x,x,x
COc1ccc(C(=O)CCC(=O)N2CCN(c3cc(C)ccc3C)CC2)cc1,i,i,i,-3,i,-1.5,i,i,i
CCN(CC)C(=O)c1[nH]cnc1C(=O)NCC(=O)OCc1ccccc1,i,i,i,-4,i,-0.79,x,x,x
CCCN(CCC)C(=O)CC(c1ccccc1)c1ccco1 (centres undefined),i,i,i,-7,i,-3.2,x,x,x
CN(C)c1ccc(/C=N/n2c(-c3ccccc3Br)n[nH]c2=S)cc1,i,i,i,-3,i,0.45,i,i,i
O=C(c1cccs1)c1c[nH]cc1-c1ccccc1,i,i,i,-2,i,2.2,x,x,x
CCCN(CCC)S(=O)(=O)c1cccc(-c2csc(C)n2)c1,i,i,i,-17,i,-2.7,i,28%*,i
CCCCC1(C(=O)OC)NC(c2ccc(O)cc2)C2C(=O)N(c3ccccc3)C(=O)C21 (centres undefined),i,i,i,-5,i,-0.57,x,x,x
